Data on 11 compounds can be found in ChEMBL document CHEMBL4138056, “T- and B-cell immunosuppressive activity of novel α-santonin analogs with humoral and cellular immune response in Balb/c mice” (Medchemcomm, 2017).

The subject of series [1] is Murine T-cell line. Put plainly: Immunosuppressive activity in Balb/c mouse T cells assessed as inhibition of ConA-induced cell proliferation at 100 uM after 48 hrs by MTT assay relative to control.
Series [2] has as its system B-cell line. In words: Cytotoxicity against Balb/c mouse B cells assessed as decrease cell survival at 1 uM by MTT assay. In kind it is cell-based. The gist of the method: (§1)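 Balb/c splenocytes (RBC lysed with tris-ammonium chloride, trypan blue viability) seeded at 1×10^6 cells/mL with Con A or LPS (10 μg/mL each) and test agent at 1, 10 or 100 μM for 48 h at 37 °C, 5% CO2; MTT added for 4 h, formazan dissolved in DMSO, OD 540 nm. Cytotoxicity scored +/−; triplicate, three separate experiments.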

Series [3] has as its system Murine T-cell line. Put plainly: Cytotoxicity against Balb/c mouse T cells assessed as decrease in cell survival at 1 uM by MTT assay. It counts as cell-based. The procedure, abridged:
as §1

Series [4] relates to B-cell line. Put plainly: Immunosuppressive activity in Balb/c mouse B cells assessed as inhibition of LPS-induced cell proliferation at 10 uM after 48 hrs by MTT assay relative to control. It counts as functional. The gist of the method:
(§2)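 Balb/c spleen single-cell suspension, RBCs lysed with tris-ammonium chloride, viability by trypan blue; 1×10^6 cells/mL stimulated with LPS (10 μg/mL) for B cells, test agent 1, 10 or 100 μM, 48 h at 37 °C, 5% CO2. MTT 4 h, DMSO solubilization, OD 540 nm; % change vs mitogen control; triplicate, three separate experiments.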

In series [5] the test system is Murine T-cell line. In words: Cytotoxicity against Balb/c mouse T cells assessed as decrease in cell survival at 10 uM by MTT assay. In kind it is cell-based. The gist of the method:
as §1

In series [6] the test system is Murine T-cell line. Put plainly: Immunosuppressive activity in Balb/c mouse T cells assessed as inhibition of ConA-induced cell proliferation at 10 uM after 48 hrs by MTT assay relative to control.
The subject of series [7] is B-cell line. Put plainly: Cytotoxicity against Balb/c mouse B cells assessed as decrease cell survival at 100 uM by MTT assay. In kind it is cell-based. The gist of the method: as §1
In series [8] the test system is Murine T-cell line. Put plainly: Immunosuppressive activity in Balb/c mouse T cells assessed as inhibition of ConA-induced cell proliferation at 1 uM after 48 hrs by MTT assay relative to control.
Series [9] has as its system B-cell line. In words: Cytotoxicity against Balb/c mouse B cells assessed as decrease cell survival at 10 uM by MTT assay. It counts as cell-based. The procedure, abridged:
as §1

Series [10] relates to B-cell line. In words: Immunosuppressive activity in Balb/c mouse B cells assessed as inhibition of LPS-induced cell proliferation at 1 uM after 48 hrs by MTT assay relative to control. In kind it is functional. The procedure, abridged: as §2
Series [11] deals with B-cell line. Put plainly: Immunosuppressive activity in Balb/c mouse B cells assessed as inhibition of LPS-induced cell proliferation at 100 uM after 48 hrs by MTT assay relative to control. It counts as functional. The procedure, abridged: as §2
For series [12], the system named is Murine T-cell line. In words: Cytotoxicity against Balb/c mouse T cells assessed as decrease in cell survival at 100 uM by MTT assay. In kind it is cell-based. The procedure, abridged: as §1

As to `COc1cc(C)c2c(c1C)[C@@H]1OC(=O)[C@@H](C)[C@@H]1CC2`, the inhibition at 100 µM is 16.1% in [1] and 21% in series [11]. The Activity entry in [2], in [3], in series [5], in series [7], in series [9] and in series [12] was “Toxic” throughout. Besides, the results for the inhibition at 10 µM in series [4] and in series [6] were 19.1% and 23.2%, respectively. Besides, the values for the inhibition at 1 µM in [8] and in series [10] were 50% and 42%, respectively.
Take `Cc1cc(OC(=O)CCC(=O)Nc2ccccc2Cl)c(C)c2c1CC[C@H]1[C@H](C)C(=O)O[C@@H]21`: the inhibition at 100 µM in series [1] was 56%; in series [11], 69%. Further, the Activity result in series [2], in [3], in [5], in [7], in series [9] and in series [12] was “Non-Toxic” each time. Besides, the inhibition at 10 µM in series [4] was 51%; in [6] it was 45%. Besides, the results for the inhibition at 1 µM in series [8] and in series [10] were 13% and 27.7%, respectively.
With `Cc1cc(OC(=O)CCC(=O)O)c(C)c2c1CC[C@H]1[C@H](C)C(=O)O[C@@H]21`, the inhibition at 100 µM in [1] worked out at 61.7%; in series [11], 5.2%. Besides, the Activity result in [2] is listed as “Non-Toxic”; in [3], “Non-Toxic”; in series [5] it was “Toxic”; in [7] it was “Toxic”; in series [9], “Toxic”; in [12], “Toxic”. The inhibition at 10 µM in series [4] was 42.7%; in [6], 53.4%. Moreover, the inhibition at 1 µM in series [8] was determined as 29.4%; in series [10], 33.3%.
Consider `CC(=O)Oc1cc(C)c2c(c1C)[C@@H]1OC(=O)[C@@H](C)[C@@H]1CC2`, for which the inhibition at 100 µM came out at 63% in series [1] and 68% in [11]. Moreover, the Activity entry in [2] was “Non-Toxic”; in series [3], “Non-Toxic”; in series [5], “Non-Toxic”; in [7], “Toxic”; in series [9], “Non-Toxic”; in [12], “Toxic”. The inhibition at 10 µM in series [4] stood at 44.3%; in [6] it was 45.2%. In addition, the inhibition at 1 µM in [8] was 39.7%; in series [10] it was 51.8%.
Regarding `CCCCCOc1cc(C)c2c(c1C)[C@@H]1OC(=O)[C@@H](C)[C@@H]1CC2`, the inhibition at 100 µM is 29.4% in series [1] and 9.59% in series [11]. In addition, the Activity result in series [2], in series [3], in series [5], in series [7], in series [9] and in [12] was “Toxic” each time. Moreover, the figures for the inhibition at 10 µM in series [4] and in series [6] were 32.4% and 33.1%, respectively. For the same compound, the inhibition at 1 µM amounted to 11.1% in series [8] and 29.5% in [10].
Consider `Cc1cc(OCc2ccc(Cl)cc2)c(C)c2c1CC[C@H]1[C@H](C)C(=O)O[C@@H]21`, for which the inhibition at 100 µM in series [1] is 45%; in series [11], 28%. Besides, the Activity entry is on record as “Non-Toxic” in [2]; “Non-Toxic” in series [3]; “Non-Toxic” in series [5]; “Toxic” in series [7]; “Non-Toxic” in [9]; “Toxic” in series [12]. The inhibition at 10 µM in series [4] was determined as 37%; in series [6] it was 33%. Moreover, the inhibition at 1 µM in series [8] is 15%; in series [10] it was 37%.
For `CCC(=O)Oc1cc(C)c2c(c1C)[C@@H]1OC(=O)[C@@H](C)[C@@H]1CC2`, the inhibition at 100 µM in series [1] was found to be 41%; in [11], 69%. Also, the Activity entry in [2], in series [3], in series [5], in series [7], in [9] and in [12] was “Toxic” each time. In addition, the inhibition at 10 µM in series [4] worked out at 43%; in series [6], 33%. Besides, the inhibition at 1 µM in series [8] was 11.7%; in series [10], 20%.
On to `COc1ccc(NC(=O)CCC(=O)Oc2cc(C)c3c(c2C)[C@@H]2OC(=O)[C@@H](C)[C@@H]2CC3)cc1`, for which the inhibition at 100 µM stood at 58% in series [1] and 68% in series [11]. For the same compound, the Activity result is “Non-Toxic” in [2]; “Non-Toxic” in [3]; “Non-Toxic” in series [5]; “Toxic” in [7]; “Non-Toxic” in series [9]; “Toxic” in series [12]. Further, the inhibition at 10 µM amounted to 52% in series [4] and 35% in series [6]. Also, the inhibition at 1 µM in [8] came out at 1%; in series [10] it was 17.7%.
With `CCCCOc1cc(C)c2c(c1C)[C@@H]1OC(=O)[C@@H](C)[C@@H]1CC2`, the inhibition at 100 µM came to 33.8% in series [1] and 39% in series [11]. Also, the Activity entry in series [2], in series [3], in [5], in series [7], in series [9] and in series [12] was “Non-Toxic” each time. In addition, the inhibition at 10 µM in series [4] worked out at 33.3%; in series [6], 51%. For the same compound, the inhibition at 1 µM in series [8] was found to be 32%; in [10], 25.2%.
With `Cc1cc(OC(=O)CCC(=O)Nc2ccccc2F)c(C)c2c1CC[C@H]1[C@H](C)C(=O)O[C@@H]21`, the inhibition at 100 µM was found to be 66.7% in [1] and 77.9% in [11]. In addition, the Activity result in series [2], in series [3], in series [5], in series [7], in [9] and in series [12] was “Non-Toxic” each time. The results for the inhibition at 10 µM in series [4] and in series [6] were 44% and 41.7%, respectively. For the same compound, the inhibition at 1 µM in series [8] came out at 16.7%; in series [10], 21%.
Regarding `CCCC(=O)Oc1cc(C)c2c(c1C)[C@@H]1OC(=O)[C@@H](C)[C@@H]1CC2`, the inhibition at 100 µM came to 71.9% in series [1] and 69.8% in series [11]. Besides, the Activity entry in series [2], in series [3], in series [5], in series [7], in series [9] and in series [12] was “Non-Toxic” each time. For the same compound, the results for the inhibition at 10 µM in series [4] and in [6] were 35.4% and 38%, respectively. The inhibition at 1 µM in series [8] is 28.5%; in series [10] it was 12.5%.
